Values after ≈ are worked out from the molar mass of the structure shown.
Experiments:
[1] = system: Staphylococcus aureus; test: Antibacterial activity against Staphylococcus aureus ATCC 25923 assessed as reduction in bacterial growth incubated for 18 to 24 hrs by broth microdilution method; format: functional
Summary of the method: (§1)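 Bacteria grown overnight in cation-adjusted Mueller Hinton broth (CAMHB) at 37 °C, diluted 50-fold and grown 1.5–3 h to mid-log, then inoculated at 5×10^5 CFU mL^-1. Two-fold serial dilutions gave final 0.0039–64 μg mL^-1, plated in duplicate. Incubated 37 °C for 18–24 h. MIC was the lowest concentration with no visible growth (n ≥ 3).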

[2] = system: Bacillus subtilis; test: Antibacterial activity against Bacillus subtilis ATCC 6051 assessed as reduction in bacterial growth incubated for 18 to 24 hrs by broth microdilution method; format: functional; summary of the method: as §1
[3] = system: Enterococcus faecium; test: Antibacterial activity against Enterococcus faecium ATCC 35667 assessed as reduction in bacterial growth incubated for 18 to 24 hrs by broth microdilution method; format: functional; summary of the method: as §1
[4] = system: Klebsiella pneumoniae; test: Antibacterial activity against Klebsiella pneumoniae ATCC 13883 assessed as reduction in bacterial growth incubated for 18 to 24 hrs by broth microdilution method; format: functional; summary of the method: as §1
[5] = system: Acinetobacter baumannii; test: Antibacterial activity against Acinetobacter baumannii ATCC 19606 assessed as reduction in bacterial growth incubated for 18 to 24 hrs by broth microdilution method; format: functional; details: ATCC 19606 = CIP 70.34 = JCM 6841; summary of the method: as §1
[6] = system: Pseudomonas aeruginosa; test: Antibacterial activity against Pseudomonas aeruginosa ATCC 27853 assessed as reduction in bacterial growth incubated for 18 to 24 hrs by broth microdilution method; format: functional
Summary of the method: (§2)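 Bacteria grown overnight in cation-adjusted Mueller Hinton broth (CAMHB) at 37 °C, diluted 50-fold and grown 1.5–3 h to mid-log, then inoculated at 5×10^5 CFU mL^-1. Two-fold serial dilutions gave final 0.0039–64 μg mL^-1, plated in duplicate. Incubated 37 °C for 18–24 h.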

[7] = system: Pseudomonas aeruginosa; test: Antibacterial activity against Pseudomonas aeruginosa PAO750 PAO397 harbouring delta efflux pump mutant assessed as reduction in bacterial growth incubated for 18 to 24 hrs by broth microdilution method; format: functional
Summary of the method: (§3)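 Broth microdilution in cation-adjusted Mueller Hinton broth. Overnight 37 °C cultures were diluted 50-fold and grown 1.5–3 h to mid-log, then seeded at 5×10^5 CFU mL^-1. Compounds were two-fold serially diluted, final range 0.0039–64 μg mL^-1, in duplicate. Plates were incubated at 37 °C for 18–24 h.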

[8] = system: Escherichia coli; test: Antibacterial activity against Escherichia coli ATCC 25922 assessed as reduction in bacterial growth incubated for 18 to 24 hrs by broth microdilution method; format: functional; summary of the method: as §2
[9] = system: Escherichia coli; test: Antibacterial activity against Escherichia coli MB4902 harbouring lpxC mutant assessed as reduction in bacterial growth incubated for 18 to 24 hrs by broth microdilution method; format: functional; summary of the method: as §3
[10] = system: Escherichia coli; test: Antibacterial activity against Escherichia coli MB5747 harbouring tolC mutant assessed as reduction in bacterial growth incubated for 18 to 24 hrs by broth microdilution method; format: functional; summary of the method: as §3
[11] = system: Escherichia coli; test: Antibacterial activity against Escherichia coli MB5746 harbouring lpxC and tolC double mutant assessed as reduction in bacterial growth incubated for 18 to 24 hrs by broth microdilution method; format: functional; summary of the method: as §3
[12] = Drug uptake in Escherichia coli AG102 incubated for 30 to 45 mins by Hoechst 33342 and Syto9 staining based confocal microscopy; format: ADME
Summary of the method: (§4)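 Colonies from LB agar were grown overnight in CAMHB at 37 °C, diluted ~40-fold and grown to OD600 0.4–0.6. Cells were pelleted, washed in HBSS and incubated with probe (50–100 μM) in HBSS at 37 °C for 30–45 min. […] were stained with Hoechst 33342 (5 μg mL^-1) or Syto-9 (10 μM) for 20 min, and membranes with FM4-64FX (5 μg mL^-1) for 5 min on ice. Samples were mounted and imaged by confocal microscopy.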

[13] = Drug uptake in Staphylococcus aureus incubated for 30 to 45 mins by Hoechst 33342 and Syto9 staining based confocal microscopy; format: ADME; summary of the method: as §4
[14] = Drug uptake in Escherichia coli AG102 incubated for 30 to 45 mins in presence of CCCP by Hoechst 33342 and Syto9 staining based confocal microscopy; format: ADME; summary of the method: as §4

Row | Compound | MIC [1] | MIC [2] | MIC [3] | MIC [4] | MIC [5] | MIC [6] | MIC [7] | MIC [8] | MIC [9] | MIC [10] | MIC [11] | Drug uptake [12] | Drug uptake [13] | Drug uptake [14]
1 | [N-]=[N+]=NCCCN1CCN(c2cc3c(cc2F)c(=O)c(C(=O)O)cn3C2CC2)CC1 | 0.25 µg/mL (≈ 0.603 µM) | 0.06 to 0.25 µg/mL (≈ 0.145 to 0.603 µM) | 16 to 64 µg/mL (≈ 38.6 to 154 µM) | 0.125 to 0.25 µg/mL (≈ 0.302 to 0.603 µM) | 0.25 to 0.5 µg/mL (≈ 0.603 to 1.21 µM) | 8 to 64 µg/mL (≈ 19.3 to 154 µM) | 32 to 64 µg/mL (≈ 77.2 to 154 µM) | 0.06 to 0.25 µg/mL (≈ 0.145 to 0.603 µM) | 0.25 to 1 µg/mL (≈ 0.603 to 2.41 µM) | 0.25 to 1 µg/mL (≈ 0.603 to 2.41 µM) | 0.25 to 1 µg/mL (≈ 0.603 to 2.41 µM) |  |  | 
2 | O=C(O)c1cn(C2CC2)c2cc(N3CCNCC3)c(F)cc2c1=O [CIPROFLOXACIN] | 0.125 to 0.5 µg/mL (≈ 0.377 to 1.51 µM) | 0.06 to 0.313 µg/mL (≈ 0.181 to 0.945 µM) | 1 to 8 µg/mL (≈ 3.02 to 24.1 µM) | 0.015 to 0.06 µg/mL (≈ 0.0453 to 0.181 µM) | 0.5 to 1 µg/mL (≈ 1.51 to 3.02 µM) |  |  |  |  |  |  |  |  | 
3 | CN(C)c1ccc2c(CC(=O)NCc3cn(CCCN4CCN(c5cc6c(cc5F)c(=O)c(C(=O)O)cn6C5CC5)CC4)nn3)cc(=O)oc2c1 | 16 µg/mL (≈ 22.9 µM) | 4 µg/mL (≈ 5.72 µM) | 32 to 64 µg/mL (≈ 45.8 to 91.6 µM) | 4 to 32 µg/mL (≈ 5.72 to 45.8 µM) | 32 µg/mL (≈ 45.8 µM) | 32 to 64 µg/mL (≈ 45.8 to 91.6 µM) | 2 to 8 µg/mL (≈ 2.86 to 11.4 µM) | 2 µg/mL (≈ 2.86 µM) | 2 µg/mL (≈ 2.86 µM) | 0.5 to 1 µg/mL (≈ 0.716 to 1.43 µM) | 0.5 to 1 µg/mL (≈ 0.716 to 1.43 µM) | Active | Active | 
4 | O=C(O)c1cn(C2CC2)c2cc(N3CCN(CCCn4cc(CNc5ccc([N+](=O)[O-])c6nonc56)nn4)CC3)c(F)cc2c1=O | 32 to 64 µg/mL (≈ 50.6 to 101 µM) | 8 µg/mL (≈ 12.6 µM) | 32 µg/mL (≈ 50.6 µM) | 8 to 16 µg/mL (≈ 12.6 to 25.3 µM) | 32 to 64 µg/mL (≈ 50.6 to 101 µM) | 32 to 64 µg/mL (≈ 50.6 to 101 µM) | 4 µg/mL (≈ 6.32 µM) | 8 µg/mL (≈ 12.6 µM) | 1 to 4 µg/mL (≈ 1.58 to 6.32 µM) | 0.125 to 0.25 µg/mL (≈ 0.198 to 0.395 µM) | 0.06 to 0.125 µg/mL (≈ 0.0948 to 0.198 µM) | Not Active | Active | Active
